Key:
[1] = molecular target: Beta-lactamase (Escherichia coli K-12) (UniProt P00811); experiment: Percentage inhibition against beta-Lactamase in the absence of detergent Triton X-100 was determined at a concentration of 20 uM
In short: (§1)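 AmpC β-lactamase (expressed and purified from E. coli) assayed in 50 mM KPi, pH 7.0, at room temperature. Enzyme and inhibitor were preincubated for 5 min before the nitrocefin substrate (200 μM) was added, and hydrolysis was followed kinetically. For the detergent lines, Triton X-100, made fresh daily as a 1% (v/v) stock in 50 mM KPi, was used at a final 0.01%.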

[2] = molecular target: Beta-lactamase (Escherichia coli K-12) (UniProt P00811); experiment: Percentage inhibition against beta-Lactamase in the presence of detergent 0.01% Triton X-100 was determined at a concentration of 20 uM; in short: as §1
Beta-lactamase [3] = molecular target: T1, Beta-lactamase (Escherichia coli K-12, UniProt P00811); experiment: Inhibitory activity against Amp C beta-Lactamase
T1 sequence (P00811 whole entry): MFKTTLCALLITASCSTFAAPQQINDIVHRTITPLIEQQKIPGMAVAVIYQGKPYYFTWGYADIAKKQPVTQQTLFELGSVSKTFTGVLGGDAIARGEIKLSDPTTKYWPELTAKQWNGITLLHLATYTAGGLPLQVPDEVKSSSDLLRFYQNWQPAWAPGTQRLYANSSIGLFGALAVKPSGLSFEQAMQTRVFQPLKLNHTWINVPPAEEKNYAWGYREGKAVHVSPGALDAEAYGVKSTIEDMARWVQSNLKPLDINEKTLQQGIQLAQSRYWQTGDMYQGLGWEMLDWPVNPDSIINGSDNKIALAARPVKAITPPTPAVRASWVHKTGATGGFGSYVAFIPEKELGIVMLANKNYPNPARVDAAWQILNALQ

[4] = molecular target: Beta-lactamase (Escherichia coli K-12) (UniProt P00811); details: 30 uM
Beta-lactamase [5] = molecular target: T1, Beta-lactamase; experiment: Inhibitory activity against Beta-lactamase from DMSO stock was determined
[6] = molecular target: Beta-lactamase (Escherichia coli K-12) (UniProt P00811); experiment: Percentage inhibition against beta-Lactamase in the absence of detergent Triton X-100 was determined at a concentration of 0.6 uM; in short: as §1
[7] = molecular target: Beta-lactamase (Escherichia coli K-12) (UniProt P00811); experiment: Percentage inhibition against beta-Lactamase in the presence of detergent 0.01% Triton X-100 was determined at a concentration of 0.6 uM; in short: as §1
[8] = molecular target: Beta-lactamase (Escherichia coli K-12) (UniProt P00811); experiment: Percentage inhibition against beta-Lactamase in the absence of detergent Triton X-100 was determined at a concentration of 25 uM
In short: (§2)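 AmpC β-lactamase (E. coli-expressed, purified) assayed in 50 mM KPi, pH 7.0, at room temperature. Enzyme and inhibitor preincubated 5 min before substrate addition. Inhibitors were typically diluted from 10 mM DMSO stocks into KPi. Where present, Triton X-100 was at 0.01% final, from a 1% (v/v) stock in 50 mM KPi freshly prepared daily.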

[9] = molecular target: Beta-lactamase (Escherichia coli K-12) (UniProt P00811); experiment: Percentage inhibition against beta-Lactamase in the presence of detergent 0.01% Triton X-100 was determined at a concentration of 25 uM; in short: as §2
[10] = molecular target: Beta-lactamase (Escherichia coli K-12) (UniProt P00811); experiment: Percentage inhibition of Beta-lactamase at KPi (Potassium Phosphate) stock concentration of 5.9 uM
In short: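 Compound dissolved directly in 50 mM KPi with no DMSO, stock level set by UV–vis spectra correlated with DMSO-diluted solutions. Tested against AmpC β-lactamase in 50 mM KPi, pH 7.0, room temperature, with 5 min enzyme–inhibitor preincubation. Value reported as percent inhibition.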

[11] = molecular target: Beta-lactamase (Escherichia coli K-12) (UniProt P00811); experiment: Percentage inhibition against beta-Lactamase in the absence of detergent Triton X-100 was determined at a concentration of 5 uM; in short: as §2
[12] = molecular target: Beta-lactamase (Escherichia coli K-12) (UniProt P00811); experiment: Percentage inhibition against beta-Lactamase in the presence of detergent 0.01% Triton X-100 was determined at a concentration of 5 uM; in short: as §2

Beta-lactamase (Escherichia coli K-12), sequence (P00811 whole entry): as above

## O=C1NCc2c1c1c3ccccc3[nH]c1c1[nH]c3ccccc3c21 [STAUROSPORINONE]
[1]
  inhibition: 80%
[2]
  inhibition: 17%
Beta-lactamase [3]
  IC50: 8 µM

## O=S(=O)(O)c1cc(O)c(/N=N/c2ccc3ccccc3c2O)c2ccccc12
[4]
  inhibition: 68%

## COC(=O)C1=C(C)NC(C)=C(C(=O)OCCN(C)Cc2ccccc2)C1c1cccc([N+](=O)[O-])c1 (configuration not stated) [NICARDIPINE]
Beta-lactamase [5]
  IC50: 20 µM
Beta-lactamase [3]
  IC50: 20 µM

## Oc1ccc(/N=N/c2ccc(Br)cc2)cc1
[1]
  inhibition: 91%
[2]
  inhibition: 10%

## OB(O)c1cc2ccccc2s1
[6]
  inhibition: 87%
[7]
  inhibition: 86%

## Clc1ccc(CSC(Cn2ccnc2)c2ccc(Cl)cc2Cl)cc1 (configuration not stated) [SULCONAZOLE]
Beta-lactamase [3]
  IC50: 14 µM

## O=c1c(O)c(-c2ccc(O)c(O)c2)oc2cc(O)cc(O)c12
[8]
  inhibition: 68%
[9]
  inhibition: 25%
[10]
  inhibition: 43%

## CC(=O)c1c(O)c(C)c(O)c(Cc2c(O)c3c(c(C(=O)/C=C/c4ccccc4)c2O)OC(C)(C)C=C3)c1O [ROTTLERIN]
[11]
  inhibition: 90%
[12]
  inhibition: 5%
Beta-lactamase [3]
  IC50: 1.2 µM

Reference: ChEMBL document CHEMBL1144937, “A specific mechanism of nonspecific inhibition” (J Med Chem, 2003)
